Active and inactive are the calls of the source. No cut-off for these calls is given here.
Key:
[1] = molecular target: T1, Cystic fibrosis transmembrane conductance regulator (Homo sapiens, UniProt P13569); test: Inhibition of human CFTR expressed in rat FRT cells coexpressing halide indicator YFP-H148Q assessed as inhibition of halide influx at 25 uM preincubated for 15 mins by FLIPR; type: cell-based
Method in brief: (§1)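 FRT cells coexpressing human CFTR and YFP halide sensor, assayed 48 h after plating at confluence. After PBS washes, CFTR activated with 5 µM forskolin, 100 µM IBMX and 25 µM apigenin. Compound added 5 min later and incubated 15 min. Fluorescence read 2 s baseline, then 10 s after iodide-substituted PBS addition. Initial iodide influx rate obtained by nonlinear regression.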
Target sequence in this assay (P13569 whole entry, looked up): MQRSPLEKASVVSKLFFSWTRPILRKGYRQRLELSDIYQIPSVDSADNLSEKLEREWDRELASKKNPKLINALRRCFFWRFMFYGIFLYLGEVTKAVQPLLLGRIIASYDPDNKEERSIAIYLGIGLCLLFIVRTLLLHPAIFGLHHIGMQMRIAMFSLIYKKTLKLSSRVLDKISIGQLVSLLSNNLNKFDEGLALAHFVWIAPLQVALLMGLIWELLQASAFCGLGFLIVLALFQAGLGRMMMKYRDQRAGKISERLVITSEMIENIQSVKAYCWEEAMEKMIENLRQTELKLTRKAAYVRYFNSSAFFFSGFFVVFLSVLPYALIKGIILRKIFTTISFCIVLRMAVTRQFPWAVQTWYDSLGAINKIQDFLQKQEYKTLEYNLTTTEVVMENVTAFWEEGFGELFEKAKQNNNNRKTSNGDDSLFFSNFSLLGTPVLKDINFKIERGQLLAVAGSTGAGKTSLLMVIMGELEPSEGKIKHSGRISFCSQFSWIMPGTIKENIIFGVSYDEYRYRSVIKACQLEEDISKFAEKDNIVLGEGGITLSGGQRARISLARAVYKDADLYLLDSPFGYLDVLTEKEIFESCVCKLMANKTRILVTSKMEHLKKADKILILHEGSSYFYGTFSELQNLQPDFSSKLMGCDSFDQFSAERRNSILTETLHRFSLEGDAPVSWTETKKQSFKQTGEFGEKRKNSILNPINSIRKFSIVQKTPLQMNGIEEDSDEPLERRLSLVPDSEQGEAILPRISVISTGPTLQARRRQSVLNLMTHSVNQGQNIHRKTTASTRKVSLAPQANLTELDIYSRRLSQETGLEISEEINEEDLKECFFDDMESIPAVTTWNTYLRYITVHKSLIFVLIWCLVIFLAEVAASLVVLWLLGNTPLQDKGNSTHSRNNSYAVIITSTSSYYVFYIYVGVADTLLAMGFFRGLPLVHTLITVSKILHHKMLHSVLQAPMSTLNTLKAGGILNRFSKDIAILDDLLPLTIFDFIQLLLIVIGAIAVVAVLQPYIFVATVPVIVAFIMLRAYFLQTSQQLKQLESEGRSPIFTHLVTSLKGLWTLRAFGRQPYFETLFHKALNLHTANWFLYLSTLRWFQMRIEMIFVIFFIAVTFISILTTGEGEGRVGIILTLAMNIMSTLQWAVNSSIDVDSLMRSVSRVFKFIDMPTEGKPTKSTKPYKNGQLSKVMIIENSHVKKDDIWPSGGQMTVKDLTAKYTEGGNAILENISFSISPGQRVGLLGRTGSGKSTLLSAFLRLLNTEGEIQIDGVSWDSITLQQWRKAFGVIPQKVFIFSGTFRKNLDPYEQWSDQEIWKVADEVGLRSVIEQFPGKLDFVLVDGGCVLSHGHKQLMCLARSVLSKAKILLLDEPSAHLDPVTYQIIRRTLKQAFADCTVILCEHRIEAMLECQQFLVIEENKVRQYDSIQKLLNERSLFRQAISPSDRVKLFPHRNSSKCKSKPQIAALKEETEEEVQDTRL

[2] = molecular target: T1, Cystic fibrosis transmembrane conductance regulator; test: Inhibition of human CFTR expressed in rat FRT cells coexpressing halide indicator YFP-H148Q assessed as inhibition of halide influx at 5 uM preincubated for 15 mins by FLIPR; type: cell-based; method in brief: as §1
Target sequence in this assay (P13569 whole entry, looked up): as above

[3] = molecular target: T1, Cystic fibrosis transmembrane conductance regulator; test: Inhibition of CFTR
Method in brief: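 Ussing-chamber apical membrane current in CFTR-expressing FRT cells under a chloride gradient: apical 75 mM NaCl/75 mM Na gluconate, basolateral 150 mM NaCl, pH 7.3. Basolateral membrane permeabilized with 250 µg/mL amphotericin B, air-bubbled, 37 °C. CFTR activated by 100 µM CPT-cAMP, then compound added at increasing concentrations. Dose–response, SE n = 4.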
Target sequence in this assay (P13569 whole entry): as the sequence (P13569 whole entry, looked up) above

Kidney [4] = test: Inhibition of cyst formation in 8-Br-cAMP treated embryonic mouse kidney organ culture model of polycystic kidney disease at 2.5 uM by transmission light microscopy; type: functional, tissue-based
Method in brief: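 E13.5 mouse metanephroi cultured on porous inserts in defined DMEM/Ham's F-12 (insulin, transferrin, selenium, prostaglandin E, T3) at 37 °C. Medium with 100 µM 8-Br-cAMP, with or without inhibitor, replaced every 12 h. After 4 days, transmission light micrographs scored as fractional kidney area occupied by cysts (6–8 kidneys, SE).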

Kidney [5] = test: Reduction in size of preformed cysts in 8-Br-cAMP treated embryonic mouse kidney organ culture model of polycystic kidney disease by transmission light microscopy; type: functional, tissue-based
Method in brief: (§2)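 E13.5 mouse metanephroi in defined organ-culture medium with 100 µM 8-Br-cAMP, changed every 12 h, 37 °C. Compound (5 µM) added at day 3 to kidneys with preformed cysts. Cyst area fraction by transmission light microscopy at day 5, six kidneys, SE.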

Kidney [6] = test: Inhibition of cyst formation in 8-Br-cAMP treated embryonic mouse kidney organ culture model of polycystic kidney disease at 5 uM by transmission light microscopy; type: functional, tissue-based
Method in brief: (§3)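 E13.5 mouse metanephroi cultured on porous inserts in defined DMEM/Ham's F-12 (insulin, transferrin, selenium, prostaglandin E, T3) at 37 °C. Medium with 100 µM 8-Br-cAMP, with or without compound, replaced every 12 h. After 4 days, cyst area fraction measured by transmission light microscopy (SE, 6–8 kidneys), or paraffin sections H&E-stained (three kidneys per condition).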

[7] = molecular target: T1, Cystic fibrosis transmembrane conductance regulator; conditions: T84, 10 uM
Target sequence in this assay (P13569 whole entry, looked up): as above

[8] = molecular target: T1, Cystic fibrosis transmembrane conductance regulator; conditions: FRT, 0.5 uM
Target sequence in this assay (P13569 whole entry, looked up): as above

Epithelial cell [9] = test: Inhibition of calcium-activated chloride channel in CFTR deficient human bronchial epithelial cells assessed as inhibition of UTP-induced chloride current at 20 uM; type: cell-based
Method in brief: (§4)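 Ussing-chamber short-circuit current in cystic fibrosis (CFTR-deficient) human bronchial epithelial cells, Krebs-bicarbonate both sides, 5% CO2 in air, 37 °C. ENaC blocked with 10 µM amiloride. Calcium-activated chloride channels stimulated with 100 µM UTP, compound added as indicated.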

Kidney [10] = test: Reduction in cyst size in 8-Br-cAMP treated embryonic mouse kidney organ culture model of polycystic kidney disease by hematoxylin and eosin staining after 4 days; type: functional, tissue-based; method in brief: as §3
Kidney [11] = test: Inhibition of cyst formation in 8-Br-cAMP treated embryonic mouse kidney organ culture model of polycystic kidney disease at 0.5 uM by transmission light microscopy; type: functional; method in brief: as §3
Kidney [12] = test: Reduction in cyst expansion in 8-Br-cAMP treated embryonic mouse kidney organ culture model of polycystic kidney disease by transmission light microscopy; type: functional, tissue-based; method in brief: as §3
CHO-K1 [13] = test: Effect on basal cAMP production in CHOK1 cells at 10 uM; type: functional, cell-based; conditions: Cricetulus griseus
Method in brief: (§5)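 cAMP measured in CHO-K1 cells under basal conditions and after 20 µM forskolin, with or without compound at 10 µM; SE, n = 4.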

CHO-K1 [14] = test: Effect on forskolin-induced cAMP production in CHOK1 cells at 10 uM; type: functional, cell-based; conditions: Cricetulus griseus; method in brief: as §5
[15] = molecular target: T1, Cystic fibrosis transmembrane conductance regulator; test: Inhibition of human CFTR expressed in rat FRT cells assessed as inhibition of CPT-cAMP-induced apical membrane current in presence of transepithelial chloride gradient and basolateral membrane permeabilization with amphotericin B by short-circuit current analysis; type: cell-based
Method in brief: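 FRT cells stably coexpressing human wild-type CFTR, mounted in Ussing chambers. Apical 75 mM NaCl/75 mM Na gluconate, basolateral 150 mM NaCl (pH 7.3), basolateral membrane permeabilized with 250 µg/mL amphotericin B, air-bubbled, 37 °C. CFTR activated by 100 µM CPT-cAMP, then increasing inhibitor concentrations added cumulatively. Apical current recorded continuously; dose–response, SE n = 4.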
Target sequence in this assay (P13569 whole entry): as the sequence (P13569 whole entry, looked up) above

[16] = molecular target: T1, Cystic fibrosis transmembrane conductance regulator; test: Inhibition of CFTR in nonpermeabilized human bronchial epithelial cells assessed as inhibition of forskolin and IBMX-induced chloride current at by short-circuit current analysis; type: cell-based, Epithelial cell
Method in brief: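 Ussing chamber short-circuit current in nonpermeabilized primary human bronchial epithelial cells on inserts; Krebs-bicarbonate both sides, bubbled with 5% CO2 in air, 37 °C. CFTR maximally activated by 10 µM forskolin plus 100 µM IBMX, then inhibitor added; current recorded continuously with voltage clamp.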
Target sequence in this assay (P13569 whole entry): as the sequence (P13569 whole entry, looked up) above

Kidney [17] = test: Reduction in fluid accumulation in 3 days 8-Br-cAMP treated embryonic mouse kidney organ culture model of polycystic kidney disease at 5 uM after 1 or 2 days by transmission light microscopy; type: functional, tissue-based; method in brief: as §2
Epithelial cell [18] = test: Inhibition of calcium-activated chloride channel in CFTR deficient human bronchial epithelial cells assessed as inhibition of UTP-induced chloride current at 10 uM; type: cell-based; method in brief: as §4
[19] = molecular target: T1, Cystic fibrosis transmembrane conductance regulator; conditions: Epithelial cell, 10 uM
Target sequence in this assay (P13569 whole entry, looked up): as above

| inhibition [1] | inhibition [2] | Structure (SMILES) | other results |
| --- | --- | --- | --- |
| 100% | 46% | Cc1cccc(C2Nc3ccccc3-n3c(-c4ccccc4C)c4c(=O)n(C)c(=O)n(C)c4c32)c1 (stereo unspecified) | – |
| 93% | 53% | Cc1cccc(-c2c3c(=O)n(C)c(=O)n(C)c3c3n2-c2ccccc2NC3c2cccc(F)c2)c1 (stereo unspecified) | – |
| 90% | 60% | Cn1c(=O)c2c(-c3ccccc3)n3c(c2n(C)c1=O)C(c1cccc([N+](=O)[O-])c1)Nc1ccccc1-3 (stereo unspecified) | – |
| 81% | 61% | Cn1c(=O)c2c(-c3ccccc3)n3c(c2n(C)c1=O)C(c1ccccc1F)Nc1ccccc1-3 (stereo unspecified) | – |
| – | – | O=C(O)c1ccc(/C=C2\SC(=S)N(c3cccc(C(F)(F)F)c3)C2=O)cc1 | IC50 [3]: 300 nM |
| 87% | 80% | Cc1ccc(C2Nc3cc(C)c(C)cc3-n3c(-c4ccccc4F)c4c(=O)n(C)c(=O)n(C)c4c32)o1 (stereo unspecified) | – |
| 90% | 84% | Cc1ccc(C2Nc3cc(C)c(C)cc3-n3c(-c4ccccc4)c4c(=O)n(C)c(=O)n(C)c4c32)o1 (stereo unspecified) | – |
| 97% | 51% | Cc1ccccc1-c1c2c(=O)n(C)c(=O)n(C)c2c2n1-c1ccccc1NC2c1ccccc1 (stereo unspecified) | – |
| 86% | 63% | COc1cccc(C2Nc3ccccc3-n3c(-c4ccccc4)c4c(=O)n(C)c(=O)n(C)c4c32)c1 (stereo unspecified) | – |
| 97% | 87% | Cc1ccc(C2Nc3ccccc3-n3c(-c4ccccc4)c4c(=O)n(C)c(=O)n(C)c4c32)o1 (stereo unspecified) | inhibition (Kidney [4]): Active; Activity (Kidney [5]): Active; Activity (Kidney [6]): Active; inhibition [7]: 100%; inhibition [8]: 65%; Activity (Epithelial cell [9]): inactive; inhibition (Kidney [10]): Active; inhibition at 0.5 µM (Kidney [11]): 60%; Activity (Kidney [12]): Active; Activity (CHO-K1 [13]): inactive; Activity (CHO-K1 [14]): inactive; IC50 [15]: 90 nM; IC50 [16]: < 1000 nM; inhibition (Kidney [17]): Active; Activity (Epithelial cell [18]): inactive; inhibition [19]: 100% |
| 56% | 5% | COc1cc(O)ccc1C1Nc2ccccc2-n2c(-c3ccccc3)c3c(=O)n(C)c(=O)n(C)c3c21 (stereo unspecified) | – |
| 98% | 70% | Cn1c(=O)c2c(-c3ccccc3F)n3c(c2n(C)c1=O)C(c1cccc(Cl)c1)Nc1ccccc1-3 (stereo unspecified) | – |
| – | – | O=C(CNc1ccc2ccccc2c1)N/N=C/c1cc(Br)c(O)c(Br)c1O | IC50 [3]: 5000 nM |
| 98% | 82% | Cc1cccc(-c2c3c(=O)n(C)c(=O)n(C)c3c3n2-c2ccccc2NC3c2ccc(C)o2)c1 (stereo unspecified) | – |
| 94% | 62% | COc1cccc(C2Nc3ccccc3-n3c(-c4ccccc4C)c4c(=O)n(C)c(=O)n(C)c4c32)c1 (stereo unspecified) | – |
| 86% | 64% | Cn1c(=O)c2c(-c3ccccc3)n3c(c2n(C)c1=O)C(c1ccc(O)cc1)Nc1ccccc1-3 (stereo unspecified) | – |
| 96% | 64% | Cc1ccccc1-c1c2c(=O)n(C)c(=O)n(C)c2c2n1-c1ccccc1NC2c1cccc([N+](=O)[O-])c1 (stereo unspecified) | – |
| 94% | 61% | Cc1cccc(-c2c3c(=O)n(C)c(=O)n(C)c3c3n2-c2ccccc2NC3c2cccc([N+](=O)[O-])c2F)c1 (stereo unspecified) | – |
| 94% | 71% | Cc1cccc(-c2c3c(=O)n(C)c(=O)n(C)c3c3n2-c2ccccc2NC3c2ccc(O)cc2)c1 (stereo unspecified) | – |
| 93% | 72% | Cn1c(=O)c2c(-c3ccccc3)n3c(c2n(C)c1=O)C(c1cccc(F)c1F)Nc1ccccc1-3 (stereo unspecified) | – |
| 92% | 61% | Cn1c(=O)c2c(-c3ccccc3)n3c(c2n(C)c1=O)C(c1ccccc1)Nc1ccccc1-3 (stereo unspecified) | – |
| 98% | 73% | COc1cccc(C2Nc3ccccc3-n3c(-c4cccc(C)c4)c4c(=O)n(C)c(=O)n(C)c4c32)c1 (stereo unspecified) | – |
| 99% | 80% | Cc1cc2c(cc1C)-n1c(-c3ccccc3)c3c(=O)n(C)c(=O)n(C)c3c1C(c1ccc(O)cc1)N2 (stereo unspecified) | – |
| 97% | 86% | Cc1ccc(C2Nc3ccccc3-n3c(-c4ccccc4C)c4c(=O)n(C)c(=O)n(C)c4c32)o1 (stereo unspecified) | – |
| 97% | 62% | COc1cccc(C2Nc3ccccc3-n3c(-c4ccccc4F)c4c(=O)n(C)c(=O)n(C)c4c32)c1 (stereo unspecified) | – |
| 80% | 67% | Cc1cccc(-c2c3c(=O)n(C)c(=O)n(C)c3c3n2-c2ccccc2NC3c2ccccc2F)c1 (stereo unspecified) | – |
